What all share (assay type): functional
Test [1] in a line: Antifungal activity against Fonsecaea compacta by micro-broth dilution method. In a few lines:
(§1)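 Broth microdilution following the NCCLS yeast reference method (M27-A2), run on clinical isolates of filamentous fungi. Compounds were dissolved in DMSO, serially diluted in growth medium, inoculated and incubated at 35 °C. Growth was read at 7 days. MIC80 is the first well with about 80% less growth than the drug-free well.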

In the next test the test system is Nannizzia gypsea. Kind of test: Antifungal activity against Microsporum gypseum after 7 days by micro-broth dilution method. As to conditions: 168 h. In a few lines: as §1
(Broth dilution looks for growth in wells or tubes with falling amounts of substance.)

A further test concerns Candida albicans. Kind of test: Antifungal activity against Candida albicans ATCC Y0109 after 24 hrs by micro-broth dilution method. Conditions: ATCC Y0109, 24 h. In a few lines:
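Micro-broth dilution per NCCLS M27-A2 on the quality-control standard strain ATCC Y0109, included in each assay. Compounds were dissolved in DMSO, serially diluted in growth medium, inoculated and incubated at 35 °C, with growth read at 24 h. MIC80 is the first well showing roughly 80% growth reduction versus the drug-free well.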

The next test relates to Candida tropicalis. The test can be described thus: Antifungal activity against Candida tropicalis by micro-broth dilution method. Summed up:
(§2)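 Micro-broth dilution per NCCLS M27-A2. The C. parapsilosis strain is the ATCC 0306392 quality-control standard tested in each assay; the C. tropicalis strain is a clinical isolate. Compounds were in DMSO, serially diluted in growth medium, inoculated and incubated at 35 °C. MIC80 is the first well with about 80% growth reduction relative to the drug-free well.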

The test system of the next test is Trichophyton rubrum. The test can be described thus: Antifungal activity against Trichophyton rubrum after 7 days by micro-broth dilution method. As to conditions: 168 h. In a few lines:
as §1

A further test relates to Candida parapsilosis. Kind of test: Antifungal activity against Candida parapsilosis ATCC 0306392 by micro-broth dilution method. As to conditions: Lodderomyces parapsilosis. Summed up:
as §2

The subject of another test is Cryptococcus neoformans. Kind of test: Antifungal activity against Cryptococcus neoformans ATCC BLS108 after 72 hrs by micro-broth dilution method. Conditions: ATCC BLS108, 72 h. Summed up: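 NCCLS M27-A2 microdilution on the ATCC BLS108 quality-control strain, tested in every assay. Compounds were taken up in DMSO, serially diluted in growth medium, inoculated and incubated at 35 °C. Growth was scored at 72 h. MIC80 is the first well with about 80% lower growth than the drug-free control well.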

Another test concerns Aspergillus fumigatus. The test can be described thus: Antifungal activity against Aspergillus fumigatus after 7 days by micro-broth dilution method. As to conditions: 168 h. Summed up:
as §1

Here are results for 14 molecules from ChEMBL document CHEMBL1799942, “Design, synthesis and antifungal activities of novel 1,2,4-triazole derivatives” (2011).

Values after ≈ are worked out from the molar mass of the structure shown. Where only a bound is given, the exact number is not on record here.

In general, MIC80 refers to an inhibitory concentration at the 80% level, which refers to growth in some studies and to a panel of isolates in others. Low readings indicate higher susceptibility, high ones lower susceptibility. On to `CCC(=O)Nc1ccc(N2CCN(CC(O)(Cn3cncn3)c3ccc(F)cc3F)CC2)c(F)c1` (racemic), for which the MIC80 came to 1 µg/mL (≈ 2.05 µM) in test [1]; 0.25 µg/mL (≈ 0.512 µM) in the test on Nannizzia gypsea; 0.0625 µg/mL (≈ 0.128 µM) in the test with Candida albicans; 0.0625 µg/mL (≈ 0.128 µM) in the test with Candida tropicalis; 0.0625 µg/mL (≈ 0.128 µM) with Trichophyton rubrum; 0.0625 µg/mL (≈ 0.128 µM) with Candida parapsilosis. In addition, the MIC80 with Cryptococcus neoformans turned out to be 1 µg/mL (≈ 2.05 µM); against Aspergillus fumigatus it was 4 µg/mL (≈ 8.19 µM).
`CCCC(=O)Nc1ccc(N2CCN(CC(O)(Cn3cncn3)c3ccc(F)cc3F)CC2)c(F)c1` (racemic): the MIC80 in test [1] was 0.25 µg/mL (≈ 0.497 µM); against Nannizzia gypsea it was 0.0156 µg/mL (≈ 0.031 µM); with Candida albicans it was 0.0156 µg/mL (≈ 0.031 µM); with Candida tropicalis, 0.0156 µg/mL (≈ 0.031 µM); in the test with Trichophyton rubrum it was 0.0156 µg/mL (≈ 0.031 µM); with Candida parapsilosis, 0.0156 µg/mL (≈ 0.031 µM). Further, the figures for the MIC80 against Cryptococcus neoformans and in the test with Aspergillus fumigatus were 0.25 µg/mL (≈ 0.497 µM) and 1 µg/mL (≈ 1.99 µM), respectively.
`CC(C)C(=O)Nc1ccc(N2CCN(CC(O)(Cn3cncn3)c3ccc(F)cc3F)CC2)c(F)c1` (racemic): the MIC80 was determined as 1 µg/mL (≈ 1.99 µM) in test [1]; 0.0625 µg/mL (≈ 0.124 µM) against Nannizzia gypsea; 0.0625 µg/mL (≈ 0.124 µM) against Candida albicans; 4 µg/mL (≈ 7.96 µM) with Candida tropicalis; 0.0625 µg/mL (≈ 0.124 µM) in the test on Trichophyton rubrum; 0.25 µg/mL (≈ 0.497 µM) with Candida parapsilosis. Moreover, the MIC80 with Cryptococcus neoformans is 16 µg/mL (≈ 31.8 µM); in the test with Aspergillus fumigatus it was over 64 µg/mL.
For the molecule `CCCCC(=O)Nc1ccc(N2CCN(CC(O)(Cn3cncn3)c3ccc(F)cc3F)CC2)c(F)c1` (racemic), the MIC80 in test [1] stood at 1 µg/mL (≈ 1.94 µM); in the test on Nannizzia gypsea it was 0.25 µg/mL (≈ 0.484 µM); in the test with Candida albicans, 0.0156 µg/mL (≈ 0.0302 µM); against Candida tropicalis, 0.25 µg/mL (≈ 0.484 µM); in the test on Trichophyton rubrum, 0.25 µg/mL (≈ 0.484 µM); in the test on Candida parapsilosis it was 0.25 µg/mL (≈ 0.484 µM). The MIC80 with Cryptococcus neoformans and with Aspergillus fumigatus was 1 µg/mL (≈ 1.94 µM) in each case.
Turning to `CC(C)(C)C(=O)Nc1ccc(N2CCN(CC(O)(Cn3cncn3)c3ccc(F)cc3F)CC2)c(F)c1` (racemic), the MIC80 was 0.0625 µg/mL (≈ 0.121 µM) in test [1]; 0.0156 µg/mL (≈ 0.0302 µM) with Nannizzia gypsea; 0.0156 µg/mL (≈ 0.0302 µM) against Candida albicans; 0.0156 µg/mL (≈ 0.0302 µM) in the test with Candida tropicalis; 0.0156 µg/mL (≈ 0.0302 µM) with Trichophyton rubrum; 0.0156 µg/mL (≈ 0.0302 µM) against Candida parapsilosis. Also, the MIC80 was determined as 0.25 µg/mL (≈ 0.484 µM) with Cryptococcus neoformans and 64 µg/mL (≈ 124 µM) in the test with Aspergillus fumigatus.
With `CCCCCC(=O)Nc1ccc(N2CCN(CC(O)(Cn3cncn3)c3ccc(F)cc3F)CC2)c(F)c1` (racemic), the MIC80 in test [1] stood at 0.25 µg/mL (≈ 0.471 µM); with Nannizzia gypsea, 0.25 µg/mL (≈ 0.471 µM); in the test on Candida albicans, 0.0039 µg/mL (≈ 0.00735 µM); against Candida tropicalis, 0.0625 µg/mL (≈ 0.118 µM); with Trichophyton rubrum, 0.0156 µg/mL (≈ 0.0294 µM); against Candida parapsilosis it was 0.25 µg/mL (≈ 0.471 µM). In addition, the MIC80 against Cryptococcus neoformans was 0.0625 µg/mL (≈ 0.118 µM); with Aspergillus fumigatus, 1 µg/mL (≈ 1.88 µM).
Take `CCCCCCC(=O)Nc1ccc(N2CCN(CC(O)(Cn3cncn3)c3ccc(F)cc3F)CC2)c(F)c1` (racemic): the MIC80 came to 0.25 µg/mL (≈ 0.459 µM) in test [1]; 0.0625 µg/mL (≈ 0.115 µM) against Nannizzia gypsea; 0.00097 µg/mL (≈ 0.00178 µM) with Candida albicans; 0.0625 µg/mL (≈ 0.115 µM) against Candida tropicalis; 0.0156 µg/mL (≈ 0.0286 µM) against Trichophyton rubrum; 0.0625 µg/mL (≈ 0.115 µM) with Candida parapsilosis. Moreover, the values for the MIC80 against Cryptococcus neoformans and against Aspergillus fumigatus were 0.0625 µg/mL (≈ 0.115 µM) and 1 µg/mL (≈ 1.84 µM), respectively.
For the molecule `CCCCCCCC(=O)Nc1ccc(N2CCN(CC(O)(Cn3cncn3)c3ccc(F)cc3F)CC2)c(F)c1` (racemic), the MIC80 in test [1] was found to be 0.25 µg/mL (≈ 0.448 µM); in the test with Nannizzia gypsea, 0.0625 µg/mL (≈ 0.112 µM); in the test with Candida albicans, 0.0625 µg/mL (≈ 0.112 µM); in the test with Candida tropicalis it was 0.0625 µg/mL (≈ 0.112 µM); against Trichophyton rubrum, 0.0039 µg/mL (≈ 0.00698 µM); in the test with Candida parapsilosis, 0.0625 µg/mL (≈ 0.112 µM). Besides, the figures for the MIC80 with Cryptococcus neoformans and with Aspergillus fumigatus were 0.25 µg/mL (≈ 0.448 µM) and 1 µg/mL (≈ 1.79 µM), respectively.
For `O=C(Cc1ccccc1)Nc1ccc(N2CCN(CC(O)(Cn3cncn3)c3ccc(F)cc3F)CC2)c(F)c1` (racemic), the MIC80 in test [1] was 0.0625 µg/mL (≈ 0.114 µM); in the test with Nannizzia gypsea, 0.0156 µg/mL (≈ 0.0283 µM); with Candida albicans, 0.0156 µg/mL (≈ 0.0283 µM); in the test on Candida tropicalis, 0.0625 µg/mL (≈ 0.114 µM); with Trichophyton rubrum, 0.0039 µg/mL (≈ 0.00708 µM); in the test with Candida parapsilosis, 0.0625 µg/mL (≈ 0.114 µM). For the same molecule, the MIC80 was 1 µg/mL (≈ 1.82 µM) against Cryptococcus neoformans and 64 µg/mL (≈ 116 µM) against Aspergillus fumigatus.
`C[C@@H]1[C@H](O)[C@@H](C)/C=C/C=C/C=C/C=C/C=C/C=C/C=C/[C@H](O[C@@H]2O[C@H](C)[C@@H](O)[C@H](N)[C@@H]2O)C[C@@H]2O[C@](O)(C[C@@H](O)C[C@@H](O)[C@H](O)CC[C@@H](O)C[C@@H](O)CC(=O)O[C@H]1C)C[C@H](O)[C@H]2C(=O)O` [AMPHOTERICIN B]: the MIC80 in test [1] was determined as 16 µg/mL (≈ 17.3 µM); against Nannizzia gypsea, 0.0039 µg/mL (≈ 0.00422 µM); in the test on Candida albicans it was 1 µg/mL (≈ 1.08 µM); with Candida tropicalis, 0.0625 µg/mL (≈ 0.0676 µM); against Trichophyton rubrum, 1 µg/mL (≈ 1.08 µM); against Candida parapsilosis it was 0.0156 µg/mL (≈ 0.0169 µM). For the same molecule, the MIC80 in the test with Cryptococcus neoformans came out at 1 µg/mL (≈ 1.08 µM); in the test with Aspergillus fumigatus, 4 µg/mL (≈ 4.33 µM).
As to `OC(Cn1cncn1)(Cn1cncn1)c1ccc(F)cc1F` [FLUCONAZOLE], the MIC80 in test [1] is 16 µg/mL (≈ 52.2 µM); against Nannizzia gypsea it was 0.25 µg/mL (≈ 0.816 µM); against Candida albicans, 4 µg/mL (≈ 13.1 µM); in the test with Candida tropicalis it was 1 µg/mL (≈ 3.27 µM); in the test with Trichophyton rubrum, 0.25 µg/mL (≈ 0.816 µM); in the test with Candida parapsilosis, 1 µg/mL (≈ 3.27 µM). Moreover, the MIC80 came out at 1 µg/mL (≈ 3.27 µM) in the test with Cryptococcus neoformans and 64 µg/mL (≈ 209 µM) in the test with Aspergillus fumigatus.
For the molecule `CCC(C)n1ncn(-c2ccc(N3CCN(c4ccc(OCC5COC(Cn6cncn6)(c6ccc(Cl)cc6Cl)O5)cc4)CC3)cc2)c1=O` (configuration not stated) [ITRACONAZOLE], the MIC80 is 0.25 µg/mL (≈ 0.354 µM) in test [1]; 0.0156 µg/mL (≈ 0.0221 µM) with Nannizzia gypsea; 1 µg/mL (≈ 1.42 µM) against Candida albicans; 0.25 µg/mL (≈ 0.354 µM) in the test on Candida tropicalis; 0.0156 µg/mL (≈ 0.0221 µM) with Trichophyton rubrum; 0.25 µg/mL (≈ 0.354 µM) in the test on Candida parapsilosis. The MIC80 against Cryptococcus neoformans and with Aspergillus fumigatus was 1 µg/mL (≈ 1.42 µM) throughout.
As to `CC(=O)N1CCN(c2ccc(OCC3COC(Cn4ccnc4)(c4ccc(Cl)cc4Cl)O3)cc2)CC1` (configuration not stated) [KETOCONAZOLE], the MIC80 turned out to be 0.0625 µg/mL (≈ 0.118 µM) in test [1]; 0.0039 µg/mL (≈ 0.00734 µM) with Nannizzia gypsea; 0.0625 µg/mL (≈ 0.118 µM) against Candida albicans; 0.0625 µg/mL (≈ 0.118 µM) in the test with Candida tropicalis; 0.0625 µg/mL (≈ 0.118 µM) with Trichophyton rubrum; 0.0625 µg/mL (≈ 0.118 µM) with Candida parapsilosis. The MIC80 in the test on Cryptococcus neoformans was determined as 0.0625 µg/mL (≈ 0.118 µM); with Aspergillus fumigatus, 1 µg/mL (≈ 1.88 µM).
Turning to `C[C@@H](c1ncncc1F)[C@](O)(Cn1cncn1)c1ccc(F)cc1F` [VORICONAZOLE], the MIC80 in test [1] was 0.0156 µg/mL (≈ 0.0447 µM); against Nannizzia gypsea it was 0.0039 µg/mL (≈ 0.0112 µM); against Candida albicans, 0.0156 µg/mL (≈ 0.0447 µM); in the test with Candida tropicalis it was 0.25 µg/mL (≈ 0.716 µM); against Trichophyton rubrum, 0.0039 µg/mL (≈ 0.0112 µM); with Candida parapsilosis, 1 µg/mL (≈ 2.86 µM). Moreover, the MIC80 with Cryptococcus neoformans was 0.0156 µg/mL (≈ 0.0447 µM); against Aspergillus fumigatus, over 64 µg/mL.
